Assay results: ChEMBL document CHEMBL5705901, “Exploiting selective BCL-2 family inhibitors to dissect cell survival dependencies and define improved strategies for cancer therapy” (Sci Transl Med, 2015)
Activity calls are given as the source filed them. The rule behind the calls is not given here.

Experiments:
[1] = Toxicity in po dosed SCID mouse assessed as body weight loss in presence of docetaxel relative to control; format: organism-based; settings: in vivo
MDA-MB-231 [2] = assay: Antitumor activity against LC3 positive human MDA-MB-231 cells xenografted in SCID mouse assessed as tumor growth delay at 25 mg/kg, po administered daily for 14 days relative to control; format: functional; settings: time 14 day
In short: (§1)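 MDA-MB-231 LC3 metastatic breast cancer xenograft, 10 mice per group, with a vehicle control. Dosing: oral agent 25 mg/kg daily for 14 days; docetaxel 7.5 mg/kg iv once; combination gives both regimens. Mean tumor volumes tracked. TGImax = 100(1 − Tv/Cv) from mean treated vs control volumes. TGD = 100(T/C − 1) from median times to reach 1 cm3.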

MDA-MB-231 [3] = assay: Synergistic antitumor activity against LC3 positive human MDA-MB-231 cells xenografted in SCID mouse assessed as maximum tumor growth inhibition at 25 mg/kg, po coadministered with docetaxel once daily for 14 days relative to control; format: functional; settings: MDA-MB-231, 336 h, time 14 day, read-out: TGI; in short: as §1
NCI-H747 = assay: Antitumor activity against human NCI-H747 cells xenografted in po dosed SCID-bg mouse assessed as tumor growth delay relative to control; format: functional
In short: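 Tumor volume-based endpoints. TGD = 100(T/C − 1), where T and C are the median times for the treated and control groups to reach 1 cm3. Groups were five mice for NCI-H747 and OVCAR-5 and eight for NCI-H358. Docetaxel was given intravenously and the test agent orally.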

EBC-1 [4] = assay: Antitumor activity against human EBC-1 cells xenografted in po dosed SCID-bg mouse assessed as maximum tumor growth inhibition relative to control; format: functional
NCI-H1650 = assay: Synergistic antitumor activity against human NCI-H1650 cells xenografted in SCID-bg mouse assessed as maximum tumor growth inhibition at 25 mg/kg, po coadministered with docetaxel once daily for 14 days relative to control; format: functional; settings: NCI-H1650, 336 h, time 14 day, read-out: TGI
In short: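 Xenografts dosed with oral inhibitor plus intravenous docetaxel. TGImax = 100(1 − Tv/Cv), from mean treated and control tumor volumes; TGD = 100(T/C − 1), from median times to reach 1 cm3. Group size 5 mice (NCI-H747, A549-FP3, EBC-1, OVCAR-5), 8 (NCI-H358), 10 (NCI-H1650).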

[5] = Toxicity in po dosed SCID mouse assessed as tolerance in presence of docetaxel; format: organism-based; settings: in vivo
OVCAR-5 = assay: Antitumor activity against human OVCAR-5 xenografted in po dosed SCID mouse assessed as maximum tumor growth inhibition relative to control; format: functional
NCI-H1703 = assay: Synergistic antiproliferative activity against human NCI-H1703 cells assessed as reduction in cell viability by measuring bliss sum score incubated for 72 hrs in presence of docetaxel by CellTiter-Glo cell vaibility assay; format: functional
HCC38 = assay: Synergistic antiproliferative activity against human HCC38 cells assessed as reduction in cell viability by measuring bliss sum score incubated for 72 hrs in presence of docetaxel by CellTiter-Glo cell vaibility assay; format: functional
NCI-H146 = assay: Induction of apoptosis in Bcl-xl dependent human NCI-H146 cells assessed as accumulation of caspase-dependent sub G0-G1 DNA content upto 5000 nM incubated for 24 hrs by fluorescence-activated cell sorting analysis; format: functional, cell-based
In short: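 NCI-H146 cells were preincubated for 1 h with or without the caspase inhibitor Z-VAD-fmk (75 μM). They were then exposed to increasing concentrations for 24 h. Sub-G0-G1 DNA content was measured by fluorescence-activated cell sorting.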

NCI-H838 = assay: Synergistic antiproliferative activity against human NCI-H838 cells assessed as reduction in cell viability by measuring bliss sum score incubated for 72 hrs in presence of docetaxel by CellTiter-Glo cell vaibility assay; format: functional
EBC-1 [6] = assay: Antagonistic antiproliferative activity against human EBC-1 cells assessed as reduction in cell viability by measuring bliss sum score incubated for 72 hrs in presence of docetaxel by CellTiter-Glo cell vaibility assay; format: functional
OVCAR-4 = assay: Antagonistic antiproliferative activity against human OVCAR-4 cells assessed as reduction in cell viability by measuring bliss sum score incubated for 72 hrs in presence of docetaxel by CellTiter-Glo cell vaibility assay; format: functional
SK-BR-3 = assay: Synergistic antiproliferative activity against human SK-BR-3 cells assessed as reduction in cell viability by measuring bliss sum score incubated for 72 hrs in presence of docetaxel by CellTiter-Glo cell vaibility assay; format: functional
[7] = Synergistic antiproliferative activity against human HCC1500 cells assessed as reduction in cell viability by measuring bliss sum score incubated for 72 hrs in presence of docetaxel by CellTiter-Glo cell vaibility assay; format: functional
NCI-H522 = assay: Synergistic antiproliferative activity against human NCI-H522 cells assessed as reduction in cell viability by measuring bliss sum score incubated for 72 hrs in presence of docetaxel by CellTiter-Glo cell vaibility assay; format: functional
ZR-75-1 [8] = assay: Synergistic antiproliferative activity against human ZR-75-1 cells assessed as reduction in cell viability by measuring bliss sum score incubated for 72 hrs in presence of docetaxel by CellTiter-Glo cell vaibility assay; format: functional
SK-OV-3 = assay: Synergistic antiproliferative activity against human SK-OV-3 cells assessed as reduction in cell viability by measuring bliss sum score incubated for 72 hrs in presence of docetaxel by CellTiter-Glo cell vaibility assay; format: functional
BT-20 = assay: Synergistic antiproliferative activity against human BT-20 cells assessed as reduction in cell viability by measuring bliss sum score incubated for 72 hrs in presence of docetaxel by CellTiter-Glo cell vaibility assay; format: functional
BT-474 = assay: Induction of apoptosis in human BT-474 cells assessed as accumulation of cells with sub-G0-G1 DNA content at 1 uM incubated for 48 hrs in presence of docetaxel by flow cytometric analysis; format: functional, cell-based
MCF7 = assay: Induction of apoptosis in human MCF7 cells expressing luciferase assessed as accumulation of cells with sub-G0-G1 DNA content at 1 uM incubated for 48 hrs in presence of docetaxel by flow cytometric analysis; format: functional, cell-based
HCC1806 = assay: Induction of apoptosis in human HCC1806 cells assessed as accumulation of cells with sub-G0-G1 DNA content at 1 uM incubated for 48 hrs in presence of docetaxel by flow cytometric analysis; format: functional, cell-based
HCC1395 = assay: Induction of apoptosis in human HCC1395 cells assessed as accumulation of cells with sub-G0-G1 DNA content at 1 uM incubated for 48 hrs in presence of docetaxel by flow cytometric analysis; format: functional, cell-based
MDA-MB-175-VII = assay: Induction of apoptosis in human MDA-MB-175-VII cells assessed as accumulation of cells with sub-G0-G1 DNA content at 1 uM incubated for 48 hrs in presence of docetaxel by flow cytometric analysis; format: functional, cell-based
MDA-MB-231 [9] = assay: Induction of apoptosis in human MDA-MB-231 cells assessed as accumulation of cells with sub-G0-G1 DNA content at 1 uM incubated for 48 hrs in presence of docetaxel by flow cytometric analysis; format: functional, cell-based
ZR-75-1 [10] = assay: Induction of apoptosis in human ZR-75-1 cells assessed as increase in caspase cleavage incubated for 48 hrs in presence of docetaxel by immunoblot analysis; format: functional, cell-based

## Cc1c(-c2ccc(N3CCc4cccc(C(=O)Nc5nc6ccccc6s5)c4C3)nc2C(=O)O)cnn1CC12CC3CC(CC(C3)C1)C2
[1]
  Activity: < 9%
MDA-MB-231 [2]
  Activity: 55%
MDA-MB-231 [3]
  inhibition in vivo at 25 mg/kg: 93%
NCI-H747
  Activity: 33%
EBC-1 [4]
  TGI: 52%
NCI-H1650
  inhibition in vivo at 25 mg/kg: 98%
[5]
  Activity: Non-Toxic
OVCAR-5
  TGI: 34%

## CN(C)CC#Cc1ccc(OCCCc2sc(N3CCc4cccc(C(=O)Nc5nc6ccccc6s5)c4C3)nc2C(=O)O)c(F)c1 [A-1155463]
NCI-H1703
  Activity_index: 29
HCC38
  Activity_index: 42
NCI-H146
  Activity: Active
NCI-H838
  Activity_index: 128
EBC-1 [6]
  Activity_index: -103
OVCAR-4
  Activity_index: -129
SK-BR-3
  Activity_index: 101
[7]
  Activity_index: 146
NCI-H522
  Activity_index: 242
ZR-75-1 [8]
  Activity_index: 103
SK-OV-3
  Activity_index: 747
BT-20
  Activity_index: 260

## CC1(C)CCC(c2ccc(Cl)cc2)=C(CN2CCN(c3ccc(C(=O)NS(=O)(=O)c4ccc(N[C@H](CCN5CCOCC5)CSc5ccccc5)c(S(=O)(=O)C(F)(F)F)c4)cc3)CC2)C1 [NAVITOCLAX]
BT-474
  Activity: Active
MCF7
  Activity: Active
HCC1806
  Activity: Active
HCC1395
  Activity: Active
MDA-MB-175-VII
  Activity: Active
MDA-MB-231 [9]
  Activity: Active
ZR-75-1 [10]
  Activity: Active
